Variants at the floor of the assay were thinned out.

The labels stand for the following.
B1: tRNA (parent)
chain: GUUCCGUUGGCGUAAUGGUAACGCGUCUCCCUCCUAAGGAGAAGACUGCGGGUUCGAGUCCCGUACGGAACG

Variants of B1 are the subject of this series. The experiment in a line: yeast fitness relative to wild type (ratio to wild type); higher = fitter; tRNA-Arg(CCU), competitive growth, 37 C, YPD. Put shortly:
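Changes in genotype frequencies gave Darwinian fitness relative to wild type. Frequencies were read by 100-nucleotide paired-end sequencing of gene amplicons before and after pooled Saccharomyces cerevisiae strains, carrying tRNA-Arg(CCU) gene variants at the native locus, were competed in YPD at 37°C for 24 hours in six replicates. A genotype was kept only with ≥ 100 starting reads, and estimates < 0.5 were set to 0.5.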
With GUUCCGUUGGCGUAAUGGUAACGCGUUUCCCUCCGAAGGAGUAGACUGCGGGUUCGAGUCCCGUACGGAACG [C27U U35G A42U], the yeast fitness was at most 0.5.

As for GUUCCGUUGGCGUAAUGGUAACGCGUCACCCUCCUAUGGAGAAGACUGCGGGUUCGAGUCCCGUACGGCACG [U28A A37U A69C], the yeast fitness was at most 0.5.

Turning to GUUCCGUUGGCGUAAUGGUAACGCGUUUCCCUCCGAAGGAGAAGACUGCGGGUUCGCGUCCCGUCCGGAUCG [C27U U35G A57C A65C A70U], the yeast fitness is at most 0.5.

As for GUUCCGUUGGCGUAAUGGUAACGCGUUCCCCUCCUAAGGAGAAGACUGCGGGUUCGAGUCCUGUACGGAACG [C27U U28C C62U], the yeast fitness was found to be 0.625.

Turning to GUUCCGUUGGCGUAAUGGUAACGCGUUUCCCUCCUAAGGAGAAGACUAUGGGUUCGAGUCCCGUACGGAACG [C27U G48A C49U], the yeast fitness was determined as 1.01.

Take GUUCCGUUGGCGUAAUGGUAACGCGUUUCCCUCCUAAGGAGAAGACGGCAGGUUCGAGUCCCGUACGGAACG [C27U U47G G50A]: the yeast fitness is at most 0.5.

Consider GUUCCGUUGGCGUAAUGGUAACGCGUUUCCCUCCUAAGCAGAAGACUGCGGGUUCGAGUACCGUACGGAACG [C27U G39C C60A], for which the yeast fitness was at most 0.5.

On to GUUCCGUUGGCGUAAUGGUAACGCGUUGCCCUCCUAAGGCGAAGACUGCGGGUUGGAGUCCCGUACGGACCG [C27U U28G A40C C55G A70C], for which the yeast fitness was at most 0.5.

As to GUUCCGUUGGCGUAAUGGUAACGCGUUGGCCUCCUAAGGAGAAGACUGCGGGUUCGAGUCCCGUACGGAACG [C27U U28G C29G], the yeast fitness was at most 0.5.

For the variant GUUCCGUUGGCGUAAUGGUAACGCGUUCCCCUCCUAAGGAGAAGCCUGCGGGUUCGAGUCCCGUACGGAACG [C27U U28C A45C], the yeast fitness was found to be 0.773.

With GUUCCGUUGGCGUAAUGGUAACGCGUUUCCCUCCUAAAGAGAAGACUGCGGGUUCGAGUCCCGUAUGGAACG [C27U G38A C66U], the yeast fitness was 0.623.

For GUUCCGUUGGCGUAAUGGUAACGCGUUUCCCUCCUAAGGAGAAGACUGCGGGUGUGAGUCCCGUACGGAACG [C27U U54G C55U], the yeast fitness is at most 0.5.

As to GUUCCGUUGGCGUAAUGGUAACGCGUUUCCCUCCUAACGAGAAGACUGCGGGUUCGUGUCCCGUACGGAACG [C27U G38C A57U], the yeast fitness stood at 0.552.

Take GUUCCGUUGGCGUAAUGGUAACGCGUUUCCCACCUAAGGAGAAGACUGCGGAUUCGAGUCCCGUAUCGAACG [C27U U32A G52A C66U G67C]: the yeast fitness was at most 0.5.

As to GUUCCGUUGGCGUAAUGGUAACGCGUCACCCUCCUAGGGGGAAGACUGCGGGUUCGAGUCCCGUACGGAACG [U28A A37G A40G], the yeast fitness was at most 0.5.

For the variant GUUCCGUUGGCGUAAUGGUAACGCGUUACCCACUUCAGGAGAAGACUGCGGGUUCGAGUCCCGUACGGAACG [C27U U28A U32A C34U A36C], the yeast fitness came out at 0.554.

Consider GUUCCGUUGGCGUAAUGGUAACGCGUCACCCUCCUAAGGUGAAGACUGCGGGUUCGAGUCCCGUACGGAACG [U28A A40U], for which the yeast fitness was found to be 0.984.

Regarding GUUCCGUUGGCGUAAUGGUAACGCGUUUCCCUCCUAAGGAGAAGACUGCGGGUUCGACUCCCGUACGGAUCG [C27U G58C A70U], the yeast fitness was determined as 0.876.

Take GUUCCGUUGGCGUAAUGGUAACGCGUUUCCCUCCAAAGGAGAAGACUGCGGGUUCGAGCCCCGUACGGAACG [C27U U35A U59C]: the yeast fitness was at most 0.5.

GUUCCGUUGGCGUAAUGGUAACGCGUUUCCCUCCUAAGGAGAAGACUGCGGGUGCGAGUCCCGUACGGAACG [C27U U54G]: the yeast fitness is 0.581.

Regarding GUUCCGUUGGCGUAAUGGUAACGCGUUUCCCUCCUAAGGAGAAGACUGCGGGUCCGAGUCCCGUACGGAACG [C27U U54C], the yeast fitness was determined as 0.93.

Turning to GUUCCGUUGGCGUAAUGGUAACGCGUUUCCCUCCUAACAAGACGACUGCGGGUUCGAGUGCCGUCCGGAACG [C27U G38C G39A A43C C60G A65C], the yeast fitness was at most 0.5.

With GUUCCGUUGGCGUAAUGGUAACGCGUUUCCCUCCUAAAGAGAAGACUGCGAGUUCGAGUCCCGUACGGAACG [C27U G38A G51A], the yeast fitness is at most 0.5.

Consider GUUCCGUUGGCGUAAUGGUAACGCGUUUCCCUCCUAAGGAGAAGACUGCGGGUUCGAGUCCCGUACUGAACG [C27U G67U], for which the yeast fitness was 0.854.

Turning to GUUCCGUUGGCGUAAUGGUAACGCGUUUCCCUCCUAAGGAGAAGACUGCGGGUUCGAGUCCCGUACCGAACG [C27U G67C], the yeast fitness was determined as 0.771.

With GUUCCGUUGGCGUAAUGGUAACGCGUUUCCCUCCCAAGGAGAAGACUGCGGGUUCGAGUCCCGUACGGUACG [C27U U35C A69U], the yeast fitness is 0.802.

As to GUUCCGUUGGCGUAAUGGUAACGCGUUUCCCUCCUAAGGAGAAGACUGCGGAAUCGAGUCCUGUACGGAACG [C27U G52A U53A C62U], the yeast fitness is at most 0.5.

For GUUCCGUUGGCGUAAUGGUAACGCGUUUCCCUCCUAAGGAGAAGACUGCGGGUUCGAGUCCCGUAUGGUACG [C27U C66U A69U], the yeast fitness was 0.779.

Take GUUCCGUUGGCGUAAUGGUAACGCGUUUCCCCCCUAAGGAGAAGACUGCGGGUUCGAGUCCCGUACGGAACG [C27U U32C]: the yeast fitness stood at 0.844.

Regarding GUUCCGUUGGCGUAAUGGUAACGCGUUUCCCUCCUAAGGAAAAGACUGCGGGUUCGACUCCCGUACGGCACG [C27U G41A G58C A69C], the yeast fitness was 0.645.

Consider GUUCCGUUGGCGUAAUGGUAACGCGUUUCCCUCCUAAAGAGAAGACUGCGGGUUCGAGUCCCGUACGGAACG [C27U G38A], for which the yeast fitness came out at 0.773.

GUUCCGUUGGCGUAAUGGUAACGCGUUUCCCUCCUAACGAGAAGACUGCGGGUUCGAGUCCCGUACGGAACG [C27U G38C]: the yeast fitness was 0.626.

GUUCCGUUGGCGUAAUGGUAACGCGUUUCCCUCCUAAGGAGAAGACUGCGGGUUCGAGUCCCAUACGGAACG [C27U G63A]: the yeast fitness worked out at 0.867.

Take GUUCCGUUGGCGUAAUGGUAACGCGUUUCCCUCCUAAGGAAAAGACUGCGGGUUCGAGUACCGUACGGAACG [C27U G41A C60A]: the yeast fitness was determined as 0.878.

Consider GUUCCGUUGGCGUAAUGGUAACGCGUUUCCCUCCUAAGCAGAAGACUGCGGGUUCGAGUCCCGUACGGAACG [C27U G39C], for which the yeast fitness amounted to 0.613.

As to GUUCCGUUGGCGUAAUGGUAACGCGUUUCCCACCUAAGGAGAAGACUGCGGGUUCGAGUCCCGUAUCGAACG [C27U U32A C66U G67C], the yeast fitness was determined as 0.598.

In the case of GUUCCGUUGGCGUAAUGGUAACGCGUCACCCUCCUAAGGCGAAGAGUGCGGGUUCGAGUCCCGUACGGAACG [U28A A40C C46G], the yeast fitness was at most 0.5.

The values are drawn from the RNAGym collection of RNA variant scans (doi:10.1126/science.aae0568).
